Data taken from ChEMBL document CHEMBL4177766, “Targeting a Subpocket in Trypanosoma brucei Phosphodiesterase B1 (TbrPDEB1) Enables the Structure-Based Discovery of Selective Inhibitors with Trypanocidal Activity” (J Med Chem, 2018).
Activity calls are given as the source filed them. The rule behind the calls is not given here.

Assays:
[1] = target: T1, Class 1 phosphodiesterase PDEB1 (Trypanosoma brucei) (UniProt Q8WQX9); experiment: Inhibition of PDEB1 in bloodstream form of Trypanosoma brucei Lister 427 assessed as increase in intracellular cAMP levels at 0.3 uM after 5 hrs by ELISA; format: cell-based
T1 sequence (whole entry): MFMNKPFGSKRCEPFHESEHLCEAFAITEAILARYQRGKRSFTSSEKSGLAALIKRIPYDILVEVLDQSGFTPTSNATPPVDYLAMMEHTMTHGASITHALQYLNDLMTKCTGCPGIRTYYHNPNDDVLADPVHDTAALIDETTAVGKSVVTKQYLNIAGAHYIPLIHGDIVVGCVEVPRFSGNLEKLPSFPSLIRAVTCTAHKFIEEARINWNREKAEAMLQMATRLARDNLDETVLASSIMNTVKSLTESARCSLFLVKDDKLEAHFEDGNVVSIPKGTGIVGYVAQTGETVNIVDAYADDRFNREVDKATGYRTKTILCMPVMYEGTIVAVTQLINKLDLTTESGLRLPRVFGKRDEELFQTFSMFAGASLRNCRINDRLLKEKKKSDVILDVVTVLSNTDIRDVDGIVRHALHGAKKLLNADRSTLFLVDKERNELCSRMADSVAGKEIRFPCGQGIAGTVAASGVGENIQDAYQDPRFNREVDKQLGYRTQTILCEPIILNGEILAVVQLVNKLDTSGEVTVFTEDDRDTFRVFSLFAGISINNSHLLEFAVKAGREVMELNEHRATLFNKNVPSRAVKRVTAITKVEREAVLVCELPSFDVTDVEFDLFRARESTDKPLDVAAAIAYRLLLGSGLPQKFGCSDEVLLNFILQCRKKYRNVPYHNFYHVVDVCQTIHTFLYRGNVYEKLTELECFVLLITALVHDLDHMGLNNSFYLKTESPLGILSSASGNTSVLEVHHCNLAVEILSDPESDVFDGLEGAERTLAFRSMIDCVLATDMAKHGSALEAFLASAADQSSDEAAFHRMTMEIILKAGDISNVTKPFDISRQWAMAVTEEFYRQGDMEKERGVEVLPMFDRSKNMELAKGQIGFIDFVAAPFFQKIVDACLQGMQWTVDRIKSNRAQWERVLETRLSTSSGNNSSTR
Method in brief: (§1)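 Log-phase bloodstream forms in HMI-9/FBS at 2 × 10^6 cells/mL, 6 mL subcultures; test drug 0.1–10 μM, reference inhibitor 0.3 μM, pentamidine 0.025 μM or no drug; 5 h at 37 °C, 5% CO2. 5 × 10^6 cells pelleted, lysed 20 min on ice in 0.1 M HCl, supernatant frozen for cAMP. Duplicates; mean of four determinations ± SEM; Student's t-test.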

[2] = target: 3',5'-cyclic-AMP phosphodiesterase 4B (Homo sapiens, UniProt Q07343); experiment: Inhibition of full length recombinant human PDE4B1 expressed in Sf21 insect cells using cAMP as substrate by scintillation proximity assay
[3] = target: T2, Class 1 phosphodiesterase PDEB1 (Trypanosoma brucei, UniProt Q8WQX9); experiment: Inhibition of full length Trypanosoma brucei PDEB1 expressed in Sf21 insect cells using cAMP as substrate by scintillation proximity assay
T2 sequence (Q8WQX9 whole entry): T1 sequence (whole entry)
Method in brief: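 Enzyme amount set so that under 20% of substrate was consumed. Ki reported as mean ± SD of at least two independent experiments.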

[4] = target: T1, Class 1 phosphodiesterase PDEB1 (Trypanosoma brucei); experiment: Inhibition of PDEB1 in bloodstream form of Trypanosoma brucei Lister 427 assessed as increase in intracellular cAMP levels at 0.025 uM after 5 hrs by ELISA; format: cell-based; method in brief: as §1
[5] = Selectivity ratio of Ki for full length recombinant human PDE4B1 to Ki for full length Trypanosoma brucei PDEB1
[6] = test system: MRC5; experiment: Cytotoxicity against human MRC5 cells assessed as decrease in cell viability after 72 hrs by resazurin assay; format: cell-based; conditions: mrc5, 72 h
[7] = test system: Trypanosoma brucei; experiment: Antitrypanosomal activity against trypomastigote form of Trypanosoma brucei Squib 427 assessed as parasite growth inhibition after 72 hrs by resazurin assay; format: functional, organism-based; conditions: Squib 427, 72 h
Method in brief: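 Suramin-sensitive Squib-427 bloodstream trypomastigotes grown in HMI-9 + 10% FCS at 37 °C, 5% CO2. About 1.5 × 10^4 parasites per well exposed to five concentrations (64, 16, 4, 1, 0.25 μM), DMSO ≤0.5% final. After 72 h, resazurin added and absorbance read at 540 nm 4 h later, expressed as % of blank controls. Suramin reference; IC50 from triplicate experiments, mean ± SD.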

[8] = test system: Trypanosoma brucei; experiment: Antitrypanosomal activity against bloodstream form of Trypanosoma brucei Lister 427 assessed as appearance of misshapen cells at 10 uM after 24 hrs by DAPI staining-based fluorescence microscopic method; format: functional, organism-based
Method in brief: (§2)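 Bloodstream-form trypanosomes seeded at 2 × 10^5 cells/mL with 10 μM drug; samples taken at 0, 6, 12 and 24 h, pelleted at 4 °C, washed in PBS pH 7.4, air-dried on slides, fixed 15 min in 4% formaldehyde/PBS, mounted with DAPI. Nuclei, kinetoplasts, cell division and morphology were scored by brightfield and fluorescence microscopy.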

[9] = test system: Trypanosoma brucei; experiment: Antitrypanosomal activity against bloodstream form of Trypanosoma brucei Lister 427 assessed as defect in cytokinesis at 10 uM after 6 hrs by DAPI staining-based fluorescence microscopic method; format: functional, organism-based; method in brief: as §2
[10] = test system: Trypanosoma brucei; experiment: Antitrypanosomal activity against bloodstream form of Trypanosoma brucei Lister 427 assessed as appearance of rounded cells with multiple flagella at 10 uM after 12 hrs by DAPI staining-based fluorescence microscopic method; format: functional, organism-based; method in brief: as §2
[11] = target: T1, Class 1 phosphodiesterase PDEB1 (Trypanosoma brucei); experiment: Inhibition of PDEB1 in bloodstream form of Trypanosoma brucei Lister 427 assessed as increase in intracellular cAMP levels after 5 hrs by ELISA; format: cell-based; method in brief: as §1

3',5'-cyclic-AMP phosphodiesterase 4B, sequence (Q07343 whole entry): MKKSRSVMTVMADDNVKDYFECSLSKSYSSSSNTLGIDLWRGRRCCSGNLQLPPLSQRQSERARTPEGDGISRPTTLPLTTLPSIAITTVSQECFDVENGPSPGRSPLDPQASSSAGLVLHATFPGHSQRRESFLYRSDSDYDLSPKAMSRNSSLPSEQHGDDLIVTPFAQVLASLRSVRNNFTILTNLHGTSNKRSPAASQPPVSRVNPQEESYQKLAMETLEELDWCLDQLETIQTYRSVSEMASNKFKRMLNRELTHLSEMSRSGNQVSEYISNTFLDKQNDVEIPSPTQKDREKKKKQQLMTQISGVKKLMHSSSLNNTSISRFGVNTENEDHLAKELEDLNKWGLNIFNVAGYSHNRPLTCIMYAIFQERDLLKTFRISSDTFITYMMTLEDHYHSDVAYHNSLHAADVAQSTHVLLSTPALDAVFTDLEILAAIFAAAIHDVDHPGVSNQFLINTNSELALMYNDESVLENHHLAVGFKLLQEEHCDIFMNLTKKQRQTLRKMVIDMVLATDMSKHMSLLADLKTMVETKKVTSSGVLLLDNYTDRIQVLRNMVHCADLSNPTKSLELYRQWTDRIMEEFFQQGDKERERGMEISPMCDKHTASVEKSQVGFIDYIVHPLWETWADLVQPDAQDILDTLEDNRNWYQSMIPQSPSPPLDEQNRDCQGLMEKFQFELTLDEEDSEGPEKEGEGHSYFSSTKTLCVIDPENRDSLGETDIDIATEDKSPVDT

SMILES	Ki [2] [µM]	Ki [3] [µM]	Ratio Ki [5]	also measured
COc1ccc(C2=NN(C3CCCCCC3)C(=O)[C@@H]3CC=CC[C@H]23)cc1OCCCCOc1ccc(-c2nnn[nH]2)cc1	0.000631	–	–	inhibition [1]: Active
COc1ccc(C2=NN(C3CCCCCC3)C(=O)[C@H]3CC=CC[C@@H]23)cc1-c1ccc(C(=O)NCC(N)=O)cc1	50.1	3.98	–	–
N=C(N)c1ccc(OCCCCCOc2ccc(C(=N)N)cc2)cc1	–	–	–	inhibition [4]: inactive
COc1ccc(C2=NN(C(C)C)C(=O)[C@@H]3CC=CC[C@H]23)cc1-c1ccc(C(=O)N2CCC[C@@H]2C(N)=O)cc1 (racemic)	–	–	18	–
COc1ccc(C2=NN(C(C)C)C(=O)[C@@H]3CC=CC[C@H]23)cc1-c1ccc(C(=O)N2CC[C@@H](O)C2)cc1 (racemic)	–	–	15	–
COc1ccc(C2=NN(C3CCCCCC3)C(=O)[C@@H]3CC=CC[C@H]23)cc1-c1ccc(C(=O)N2CCC[C@@H]2C(N)=O)cc1 (racemic)	–	–	13	–
COc1ccc(C2=NN(C3CCCCCC3)C(=O)[C@@H]3CC=CC[C@H]23)cc1-c1ccc(C(=O)N2CC[C@@H](O)C2)cc1 (racemic)	–	–	9	–
COc1ccc(C2=NN(C3CCCCCC3)C(=O)[C@@H]3CC=CC[C@H]23)cc1-c1ccc(C#N)cc1 (relative stereo)	0.0316	0.501	0.1	–
COc1ccc(C2=NN(C3CCCCCC3)C(=O)[C@@H]3CC=CC[C@H]23)cc1-c1ccc(C(N)=O)cc1 (relative stereo)	0.158	0.158	1	–
COc1ccc(C2=NN(C3CCCCCC3)C(=O)[C@@H]3CC=CC[C@H]23)cc1-c1cccc(C(=O)O)c1 (relative stereo)	12.6	7.94	2	–
COc1ccc(C2=NN(C3CCCCCC3)C(=O)[C@@H]3CC=CC[C@H]23)cc1-c1ccc(C(=O)NCC(=O)NCCO)cc1 (relative stereo)	3.16	0.398	7	–
COc1ccc(C2=NN(C(C)C)C(=O)[C@@H]3CC=CC[C@H]23)cc1-c1ccc(C(=O)NCC(N)=O)cc1 (relative stereo)	2	0.1	–	CC50 [6]: 35 µM; IC50 ([7]; read-out: IC50): 6.7 µM
COc1ccc(C2=NN(C3CCCCCC3)C(=O)[C@@H]3CC=CC[C@H]23)cc1-c1ccc(C(=O)O)cc1 (relative stereo)	7.94	1.58	5	–
COc1ccc(C2=NN(C3CCCCCC3)C(=O)[C@@H]3CC=CC[C@H]23)cc1-c1ccc(C(=O)N(C)CC(N)=O)cc1 (relative stereo)	2.51	0.398	7	–
COc1ccc(C2=NN(C3CCCCCC3)C(=O)[C@@H]3CC=CC[C@H]23)cc1-c1ccc(C(=O)NCCC(N)=O)cc1 (relative stereo)	1	0.501	2	–
COCCNC(=O)CNC(=O)c1ccc(-c2cc(C3=NN(C4CCCCCC4)C(=O)[C@@H]4CC=CC[C@H]34)ccc2OC)cc1 (relative stereo)	3.98	0.501	8	–
COc1ccc(C2=NN(C3CCCCCC3)C(=O)[C@@H]3CC=CC[C@H]23)cc1-c1ccc(C(=O)NCC(N)=O)cc1 (relative stereo)	–	–	–	Activity [8]: Active; Activity [9]: Active; Activity [10]: Active; CC50 [6]: 36 µM; inhibition [11]: Dose-dependent effect; IC50 ([7]; read-out: IC50): 5.5 µM
COc1ccc(C2=NN(C3CCCCCC3)C(=O)[C@@H]3CC=CC[C@H]23)cc1-c1ccc(C(=O)NCC(=O)NC(C)C)cc1 (relative stereo)	6.31	2	4	–
COc1ccc(C2=NN(C3CCCCCC3)C(=O)[C@@H]3CC=CC[C@H]23)cc1-c1ccc(C(=O)NCCNC(C)=O)cc1 (relative stereo)	3.98	0.794	5	–
COCCNC(=O)c1ccc(-c2cc(C3=NN(C4CCCCCC4)C(=O)[C@@H]4CC=CC[C@H]34)ccc2OC)cc1 (relative stereo)	2	0.316	7	–
CNC(=O)CNC(=O)c1ccc(-c2cc(C3=NN(C4CCCCCC4)C(=O)[C@@H]4CC=CC[C@H]34)ccc2OC)cc1 (relative stereo)	2.51	0.398	6	–
COc1ccc(C2=NN(C3CCCCCC3)C(=O)[C@@H]3CC=CC[C@H]23)cc1-c1ccc(C(=O)NCC(=O)N(C)C)cc1 (relative stereo)	3.16	0.794	4	–
COc1ccc(C2=NN(C3CCCCCC3)C(=O)[C@@H]3CC=CC[C@H]23)cc1-c1ccc(C(=O)N2CC(=O)N(C)C2)cc1 (relative stereo)	–	–	1.4	–
COc1ccc(C2=NN(C3CCCCCC3)C(=O)[C@@H]3CC=CC[C@H]23)cc1-c1ccc(C(=O)N2CCC(=O)C2)cc1 (relative stereo)	–	–	3	–
COc1ccc(C2=NN(C3CCCCCC3)C(=O)[C@@H]3CC=CC[C@H]23)cc1-c1ccc(C(=O)N2CNC(=O)C2)cc1 (relative stereo)	–	–	1	–
O=C(Nc1c(Cl)cncc1Cl)c1ccc(OC(F)F)c(OCC2CC2)c1 [ROFLUMILAST]	–	3.16	–	–
Cc1ccc(C(=O)Nc2ccc(S(=O)(=O)O)c3cc(S(=O)(=O)O)cc(S(=O)(=O)O)c23)cc1NC(=O)c1cccc(NC(=O)Nc2cccc(C(=O)Nc3cc(C(=O)Nc4ccc(S(=O)(=O)O)c5cc(S(=O)(=O)O)cc(S(=O)(=O)O)c45)ccc3C)c2)c1 [SURAMIN]	–	–	–	IC50 ([7]; read-out: pIC50 (converted)): 0.0398 µM
